Test results published in ChEMBL document CHEMBL4699550, “Isolation of Picrotoxanes from Austrobuxus carunculatus Using Taxonomy-Based Molecular Networking” (J Nat Prod, 2020).
The source made the active and inactive calls. The rule behind the calls is not given here.

Key:
U-87 MG [1] = test: Antiproliferative activity against human U87 cells assessed as reduction in cell viability at 1 uM after 72 hrs by CellTiter Glo assay; assay type: functional, cell-based; conditions: U-87MG ATCC
A549 [2] = test: Antiproliferative activity against human A549 cells assessed as reduction in cell viability at 1 uM after 72 hrs by CellTiter Glo assay; assay type: functional, cell-based
HCT-116 [3] = test: Antiproliferative activity against human HCT-116 cells assessed as reduction in cell viability at 1 uM after 72 hrs by CellTiter Glo assay; assay type: functional, cell-based
U-87 MG [4] = test: Antiproliferative activity against human U87 cells assessed as reduction in cell viability at 10 uM after 72 hrs by CellTiter Glo assay; assay type: functional, cell-based; conditions: U-87MG ATCC
HCT-116 [5] = test: Antiproliferative activity against human HCT-116 cells assessed as reduction in cell viability at 10 uM after 72 hrs by CellTiter Glo assay; assay type: functional, cell-based
A549 [6] = test: Antiproliferative activity against human A549 cells assessed as reduction in cell viability at 10 uM after 72 hrs by CellTiter Glo assay; assay type: functional, cell-based
HCT-116 [7] = test: Antiproliferative activity against human HCT-116 cells assessed as reduction in cell viability after 72 hrs by CellTiter Glo assay; assay type: functional, cell-based; conditions: HCT-116, 72 h
Method in brief: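 HCT-116 (ATCC) grown in McCoy's 5A with 10% FCS, 1% L-glutamine, 37 °C, 5% CO2. Seeded 3 × 10³ cells/well; after 24 h treated with 10 final concentrations by serial dilution in medium; vehicle controls; triplicate. Luminescent viability read-out after 72 h, reagent 15 min. IC50 from four- or five-parameter logistic fit of dose-response curves.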

U-87 MG [8] = test: Antiproliferative activity against human U87 cells assessed as reduction in cell viability after 72 hrs by CellTiter Glo assay; assay type: functional, cell-based, U-87MG ATCC
Method in brief: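 U87-MG glioblastoma cells (ATCC) grown in DMEM with 10% FCS and 1% L-glutamine at 37 °C under 5% CO2. Seeded at 3 × 10³ cells/well, cultured 24 h, then treated at 10 final concentrations serially diluted in medium; vehicle-treated controls. CellTiter-Glo luminescence read after 72 h. Triplicate runs; IC50 from four- or five-parameter logistic curves.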

A549 [9] = test: Antiproliferative activity against human A549 cells assessed as reduction in cell viability after 72 hrs by CellTiter Glo assay; assay type: functional, cell-based; conditions: A549, 72 h
Method in brief: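 A549 cells (ATCC) grown in RPMI 1640 with 10% FCS and 1% L-glutamine at 37 °C under 5% CO2. Seeded at 3 × 10³ cells/well and cultured 24 h, then given 10 final concentrations from serial dilution in medium; vehicle controls. After 72 h, viability read by CellTiter-Glo luminescence. Run in triplicate; IC50 from four- or five-parameter logistic fits.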

| IC50 (HCT-116 [7]) [µM] | SMILES | Activity (U-87 MG [1]) | Activity (A549 [2]) | Activity (HCT-116 [3]) | Activity (U-87 MG [4]) | Activity (HCT-116 [5]) | Activity (A549 [6]) | IC50 (U-87 MG [8]) [µM] | IC50 (A549 [9]) [µM] |
| --- | --- | --- | --- | --- | --- | --- | --- | --- | --- |
| – | C=C(C)[C@@H]1[C@H]2OC(=O)[C@@H]1[C@]1(O)[C@H]3O[C@H]3[C@]3(CO3)[C@]1(C)[C@@H]2O | inactive | inactive | inactive | – | – | – | – | – |
| – | C=C(C)[C@@H]1[C@H]2OC(=O)[C@@H]1[C@]1(O)[C@H]3O[C@H]3[C@]3(C[C@H]([C@H](C)OC(=O)CCCCCCCCCCCCCCC)C(=O)O3)[C@]1(C)[C@@H]2O | inactive | inactive | inactive | – | – | – | – | – |
| – | C=C(C)[C@@H]1[C@H]2OC(=O)[C@@H]1[C@]1(O)[C@H]3O[C@H]3[C@]3(C/C(=C\C)C(=O)O3)[C@]1(C)[C@@H]2O | inactive | inactive | inactive | – | – | – | – | – |
| – | C=C(C)[C@@H]1[C@H]2OC(=O)[C@@H]1[C@]1(O)[C@H]3O[C@H]3[C@]3(C[C@H]([C@H](C)OC(=O)CCCCCCCCC)C(=O)O3)[C@]1(C)[C@@H]2O | inactive | inactive | inactive | – | – | – | – | – |
| – | C=C(C)[C@@H]1[C@H]2OC(=O)[C@@H]1[C@]1(O)[C@H]3O[C@H]3[C@]3(CO3)[C@]1(C)[C@@H]2OC(=O)CCCCCCCCCCC | inactive | inactive | inactive | Active | Active | Active | – | – |
| – | C=C(C)[C@@H]1[C@H]2OC(=O)[C@@H]1[C@]1(O)[C@H]3O[C@H]3[C@]3(C[C@@H]([C@H](C)OC(=O)CCCCCCCCC)C(=O)O3)[C@]1(C)[C@@H]2O | inactive | inactive | inactive | – | – | – | – | – |
| – | C=C(C)[C@@H]1[C@H]2OC(=O)[C@@H]1[C@]1(O)[C@H]3O[C@H]3[C@]3(C[C@H]([C@H](C)OC(=O)CCCCCCCCCCCCC)C(=O)O3)[C@]1(C)[C@@H]2O | inactive | inactive | inactive | – | – | – | – | – |
| – | C=C(C)[C@@H]1[C@H]2OC(=O)[C@@H]1[C@]1(O)[C@H]3O[C@H]3[C@]3(C[C@@H]([C@H](C)OC(=O)CCCCCCCCCCC)C(=O)O3)[C@]1(C)[C@@H]2O | inactive | inactive | inactive | – | – | – | – | – |
| – | C=C(C)[C@@H]1[C@H]2OC(=O)[C@@H]1[C@]1(O)[C@H]3O[C@H]3[C@]3(C[C@H]([C@H](C)OC(=O)CCCCCCCCCCC)C(=O)O3)[C@]1(C)[C@@H]2O | inactive | inactive | inactive | – | – | – | – | – |
| 56.6 | COc1cccc2c1C(=O)c1c(O)c3c(c(O)c1C2=O)C[C@@](O)(C(=O)CO)C[C@@H]3O[C@H]1C[C@H](N)[C@H](O)[C@H](C)O1 [DOXORUBICIN] | – | – | – | – | – | – | 99.6 | 90 |
| – | CO[C@@H](C)[C@@]1(O)C[C@@]2(OC1=O)[C@@H]1O[C@@H]1[C@@]1(O)[C@H]3C(=O)O[C@H]([C@H]3C(C)C)[C@@H](O)[C@]12C | inactive | inactive | inactive | – | – | – | – | – |
| – | C=C(C)[C@@H]1[C@H]2OC(=O)[C@@H]1[C@]1(O)[C@H]3O[C@H]3[C@]3(C[C@](O)([C@H](C)OC)C(=O)O3)[C@]1(C)[C@@H]2O | inactive | inactive | inactive | – | – | – | – | – |
| – | C=C(C)[C@@H]1[C@H]2OC(=O)[C@@H]1[C@]1(O)[C@H]3O[C@H]3[C@]3(C[C@@H]([C@H](C)O)C(=O)O3)[C@]1(C)[C@@H]2O | inactive | inactive | inactive | – | – | – | – | – |
| – | C=C(C)[C@@H]1[C@H]2OC(=O)[C@@H]1[C@]1(O)[C@H]3O[C@H]3[C@]3(C[C@@H]([C@H](C)O)C(=O)O3)[C@]1(C)[C@@H]2OC(=O)CCCCCCCCCCC | inactive | inactive | inactive | Active | Active | Active | 0.7 | 5.8 |
| – | CCCCCCCCCC(=O)O[C@@H]1[C@@H]2OC(=O)[C@@H]([C@@H]2C(C)C)[C@]2(O)[C@H]3O[C@H]3[C@]3(C[C@](O)([C@H](C)OC)C(=O)O3)[C@]12C | inactive | inactive | inactive | Active | Active | Active | 0.7 | 5.8 |
